Calls of active or inactive are those of the source. The calls are words filed in the database; no cut-off is given here.
Key:
Mycobacterium marinum [1] = assay: Antituberculosis activity against Mycobacterium marinum assessed as diameter of zone of inhibition at 100 mM incubated for 7 days by disk diffusion assay; type: functional; conditions: 168 h, read-out: DIZ
In short: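 Mm 1218R grown in 7H9-ADC (0.025% Tween 80) to OD600 0.35, diluted to OD600 0.04, spread on 7H10-OADC agar and air-dried 10 min. A 6 mm disk received 10 µl of 100 mM analog (in DMSO or water). Plates were incubated 7 days at 30 °C in 5% CO2 (legend: 32 °C), three plates per analog. The bacteria-free zone around the disk was measured.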

[2] = Tmax in Swiss Webster male mouse at 12.5 mg/kg, ip; type: ADME, organism-based; parameters: dose 12.5 mg/kg, route intraperitoneal; conditions: in vivo
[3] = Cmax in Swiss Webster male mouse at 12.5 mg/kg, ip; type: ADME, organism-based; parameters: dose 12.5 mg/kg, route intraperitoneal; conditions: in vivo
[4] = Half life in Swiss Webster male mouse at 12.5 mg/kg, ip; type: ADME, organism-based; parameters: dose 12.5 mg/kg, route intraperitoneal; conditions: in vivo
Mycobacterium marinum [5] = assay: Potentiation of antituberculosis activity against Mycobacterium marinum assessed as UBS-109-induced growth inhibition at 0.3 uM after 72 hrs by liquid culture assay; type: functional, organism-based
In short: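 Mm cultured in 7H9-ADC broth with rifampicin (0.250–4 µg/mL) alone or combined with analog (6.250–100 µM), in duplicate, with no-drug and 1% DMSO controls. OD600 read after 72 h and normalized to vehicle. Combinations compared with each agent alone by nonparametric ANOVA. Mean ± SEM of three experiments.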

Mycobacterium marinum [6] = assay: Antituberculosis activity against Mycobacterium marinum assessed as growth inhibition after 72 hrs by liquid culture assay; type: functional, organism-based
In short: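 Mm 1218R grown in 7H9-ADC (0.025% Tween 80) to OD600 0.35, then diluted to OD600 0.04. Cultured 72 h with analog in DMSO at 0.780–100 µM (twofold steps), in duplicate, alongside no-drug and 1% DMSO vehicle controls. Mean ± SEM of three experiments.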

Mycobacterium marinum [7] = assay: Antituberculosis activity against rifampicin-resistant Mycobacterium marinum assessed as growth inhibition after 72 hrs by liquid culture assay; type: functional, organism-based
In short: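 Rifampicin-resistant Mm 1218R^rifR cultured in 7H9-ADC broth with DMSO, rifampicin or analog at varied concentrations for 72 h. Growth read as OD600 and normalized to untreated culture; IC50 derived. Mean ± SEM of three experiments.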

[8] = test system: Mycobacterium tuberculosis; assay: Antituberculosis activity against Mycobacterium tuberculosis H37Rv assessed as zone of inhibition at 100 mM incubated for 28 days by disk diffusion assay; type: functional, organism-based; conditions: 672 h
In short: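 Disk diffusion on Mtb H37Rv plates: disk loaded with 100 mM analog, plates incubated 28 days at 37 °C, then zone of inhibition measured.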

[9] = test system: Mycobacterium tuberculosis; assay: Antituberculosis activity against Mycobacterium tuberculosis Beijing F2 assessed as growth inhibition after 72 hrs by liquid culture assay; type: functional, organism-based; conditions: Beijing F2, 72 h
[10] = test system: Mycobacterium tuberculosis; assay: Antituberculosis activity against Mycobacterium tuberculosis H37Rv assessed as growth inhibition after 72 hrs by liquid culture assay; type: functional, organism-based
[11] = Tmax in CD1 male mouse at 50 mg/kg, po; type: ADME, organism-based; parameters: dose 50 mg/kg, route oral; conditions: in vivo
[12] = Cmax in CD1 male mouse at 50 mg/kg, po; type: ADME, organism-based; parameters: dose 50 mg/kg, route oral; conditions: in vivo
[13] = Half life in CD1 male mouse at 50 mg/kg, po; type: ADME, organism-based; parameters: dose 50 mg/kg, route oral; conditions: in vivo
[14] = Tmax in CD2F1 male mouse at 10 mg/kg, ip; type: ADME, organism-based; parameters: dose 10 mg/kg, route intraperitoneal; conditions: in vivo
[15] = Tmax in CD2F1 male mouse at 10 mg/kg, po; type: ADME, organism-based; parameters: dose 10 mg/kg, route oral; conditions: in vivo
[16] = Cmax in CD2F1 male mouse at 10 mg/kg, ip; type: ADME, organism-based; parameters: dose 10 mg/kg, route intraperitoneal; conditions: in vivo
[17] = Cmax in CD2F1 male mouse at 10 mg/kg, po; type: ADME, organism-based; parameters: dose 10 mg/kg, route oral; conditions: in vivo
[18] = Half life in CD2F1 male mouse at 10 mg/kg, ip; type: ADME, organism-based; parameters: dose 10 mg/kg, route intraperitoneal; conditions: in vivo
[19] = Half life in CD2F1 male mouse at 10 mg/kg, po; type: ADME, organism-based; parameters: dose 10 mg/kg, route oral; conditions: in vivo

## COC(=O)CCC(=O)N1C/C(=C\c2ccccc2F)C(=O)/C(=C/c2ccccc2F)C1
Mycobacterium marinum [1]
  zone of inhibition at 100000 µM: 1.8 mm

## O=C1/C(=C/c2ccccn2)CNC/C1=C\c1ccccn1
Mycobacterium marinum [1]
  zone of inhibition at 100000 µM: 4.7 mm
[2]
  Tmax: 0.25 h
[3]
  Cmax: 1070 ng/mL
[4]
  half-life: 2.2 h

## COc1cc(/C=C/C(=O)CC(=O)/C=C/c2ccc(O)c(OC)c2)ccc1O [CURCUMIN]
Mycobacterium marinum [1]
  zone of inhibition at 100000 µM: 1.1 mm

## CO[C@H]1/C=C/O[C@@]2(C)Oc3c(C)c(O)c4c(O)c(c(/C=N/N5CCN(C)CC5)c(O)c4c3C2=O)NC(=O)/C(C)=C\C=C\[C@H](C)[C@H](O)[C@@H](C)[C@@H](O)[C@@H](C)[C@H](OC(C)=O)[C@@H]1C
Mycobacterium marinum [5]
  Activity: inactive

## CN1C/C(=C\c2ccccn2)C(=O)/C(=C/c2ccccn2)C1
Mycobacterium marinum [1]
  zone of inhibition at 100000 µM: 5.7 mm
Mycobacterium marinum [6]
  IC50: 10 µM
Mycobacterium marinum [7]
  IC50: 4 µM
[8]
  IC50: 4 µM
[9]
  IC50: 20 µM
[10]
  IC50: 10 µM
[11]
  Tmax: 0.5 h
[12]
  Cmax: 131 ng/mL
[13]
  half-life: 3.7 h

## O=C1/C(=C/c2ccccn2)CNC[C@H]1Cc1ccccn1
Mycobacterium marinum [1]
  zone of inhibition at 100000 µM: 4.6 mm
Mycobacterium marinum [6]
  IC50: 50 µM

## CN1C/C(=C\c2ccccc2F)C(=O)/C(=C/c2ccccc2F)C1
Mycobacterium marinum [1]
  zone of inhibition at 100000 µM: 1.4 mm

## O=C1/C(=C/c2ccccn2)CSC/C1=C\c1ccccn1
Mycobacterium marinum [1]
  zone of inhibition at 100000 µM: 2.7 mm

## O=C1C(Cc2ccccn2)CNCC1Cc1ccccn1 (stereo unspecified)
Mycobacterium marinum [1]
  zone of inhibition at 100000 µM: 0 mm

## O=C1/C(=C/c2ccccc2F)CNC/C1=C\c1ccccc1F
Mycobacterium marinum [1]
  zone of inhibition at 100000 µM: 2.6 mm
Mycobacterium marinum [6]
  IC50: 25 µM
[9]
  IC50: 50 µM
[10]
  IC50: 20 µM
[14]
  Tmax: 3 min
[15]
  Tmax: 3 min
[16]
  Cmax: 259 ng/mL
[17]
  Cmax: 275 ng/mL
[18]
  half-life: 3.65 h
[19]
  half-life: 2.95 h
